In ChEMBL document CHEMBL5576048, “A Second-Generation Oral SARS-CoV-2 Main Protease Inhibitor Clinical Candidate for the Treatment of COVID-19” (J Med Chem, 2024):

Tests used:
SARS-CoV-2 [1] = assay: Antiviral activity against SARS CoV-2 USA_WA1/2020 infected in ACE2 enriched African green monkey Vero E6 cells assessed as reduction in virus-induced cytopathic effect measured after 3 days by celltiter-glo assay; type: functional, organism-based; settings: Severe acute respiratory syndrome coronavirus 2, USA_WA1/2020, Vero C1008, 72 h
[2] = Passive permeability across apical to basolateral side in dog RRCK cells incubated for 30 mins; type: ADME, cell-based, Canis lupus familiaris; settings: mdckii-le, 0.5 h
[3] = Lipophilicity, log D of compound at pH 7.4 by shake-flask method; type: physicochemical; settings: buffer
[4] = AUC (0 to 24 hrs) in Wistar Hannover rat at 100 mg/kg, po administered as crystalline anhydrous form in 2% (v/v) Tween 80/98% 0.5% (w/v) methyl cellulose in water formulation by LC-MS/MS analysis; type: ADME, organism-based; settings: in vivo
Method in brief: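 Single high oral dose of 100 mg/kg in male Wistar–Han rats in the fed state, given as crystalline suspension in 2% (v/v) Tween 80 in 0.5% (w/v) methylcellulose in water. Parameters were derived from plasma concentration–time data and reported as mean ± S.D. (n = 3) or mean and individual values (n = 2).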

[5] = AUC (0 to 24 hrs) in Wistar Hannover rat at 10 mg/kg, po administered as crystalline MTBE in 10% (v/v) ethanol/10% (v/v) capmul MCM/35% (v/v) PEG400/45% (v/v) Tween 80 formulation by LC-MS/MS analysis; type: ADME, organism-based; settings: in vivo
[6] = AUC (0 to 24 hrs) in Wistar Hannover rat at 100 mg/kg, po administered as crystalline MTBE in 10% (v/v) ethanol/10% (v/v) capmul MCM/35% (v/v) PEG400/45% (v/v) Tween 80 formulation by LC-MS/MS analysis; type: ADME, organism-based; settings: in vivo
[7] = AUC (0 to 24 hrs) in Wistar Hannover rat at 1000 mg/kg, po administered as crystalline MTBE in 10% (v/v) ethanol/10% (v/v) capmul MCM/35% (v/v) PEG400/45% (v/v) Tween 80 formulation by LC-MS/MS analysis; type: ADME, organism-based; settings: in vivo
in vivo [8] = settings: Wistar Hannover, rat, po, 1000 mg/kg
in vivo [9] = settings: Wistar Hannover, rat, po, 100 mg/kg
in vivo [10] = settings: Wistar Hannover, rat, po, 10 mg/kg
in vivo [11] = settings: Wistar Hannover, rat, po, 100 mg/kg; remark: listed apart in the source
in vivo [12] = settings: Wistar Hannover, rat, po, 1000 mg/kg; remark: listed apart in the source
[13] = Metabolic stability in human liver microsome assessed as apparent intrinsic clearance in presence of NADPH incubated for 40 mins by LS-MS/MS analysis; type: ADME; settings: microsomes
[14] = target: Replicase polyprotein 1ab (Severe acute respiratory syndrome coronavirus 2, UniProt P0DTD1); assay: Inhibition of SARS-Cov-2 MPro assessed as inhibition constant by FRET assay
[15] = Clearance in Wistar Hannover rat at 1 mg/kg, iv by LC-MS/MS analysis; type: ADME, organism-based; settings: in vivo
[16] = Volume of distribution at steady state in Wistar Hannover rat at 1 mg/kg, iv by LC-MS/MS analysis; type: ADME, organism-based; settings: in vivo, read-out: Vdss
[17] = Half life in Wistar Hannover rat at 1 mg/kg, iv by LC-MS/MS analysis; type: ADME, organism-based; settings: in vivo
[18] = Renal clerance in Wistar Hannover rat at 1 mg/kg, iv by LC-MS/MS analysis; type: ADME, organism-based; settings: in vivo
[19] = Cmax in Wistar Hannover rat at 10 mg/kg, po by LC-MS/MS analysis; type: ADME, organism-based; settings: in vivo
Method in brief: (§1)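 Male Wistar–Han rats in the fed state were dosed orally at 10 mg/kg, as amorphous solid in solution or crystalline solid in suspension, in 2% (v/v) Tween 80 in 0.5% (w/v) methyl cellulose in water. Parameters were calculated from plasma concentration–time data; mean and individual values given (n = 2). Oral F is set against a 1 mg/kg i.v. dose.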

[20] = Cmax in Wistar Hannover rat at 10 mg/kg, po administered as ASD form in 2% Tween 80 (v/v) in 0.5% (w/v) methyl cellulose in water formulation by LC-MS/MS analysis; type: ADME, organism-based; settings: in vivo
Method in brief: (§2)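 Parameters come from plasma concentration–time data as mean and individual values (n = 2); exposure for this form was reported as AUC0–∞. Oral F is referenced to a 1 mg/kg i.v. dose.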

[21] = Tmax in Wistar Hannover rat at 10 mg/kg, po by LC-MS/MS analysis; type: ADME, organism-based; settings: in vivo; method in brief: as §1
[22] = Tmax in Wistar Hannover rat at 10 mg/kg, po administered as ASD form in 2% Tween 80 (v/v) in 0.5% (w/v) methyl cellulose in water formulation by LC-MS/MS analysis; type: ADME, organism-based; settings: in vivo; method in brief: as §2
[23] = AUC (0 to 24 hrs) in Wistar Hannover rat at 1 mg/kg, iv by LC-MS/MS analysis; type: ADME, organism-based; settings: in vivo
[24] = AUC (0 to 24 hrs) in Wistar Hannover rat at 10 mg/kg, po by LC-MS/MS analysis; type: ADME, organism-based; settings: in vivo; method in brief: as §1
[25] = AUC (0 to 24 hrs) in Wistar Hannover rat at 10 mg/kg, po administered as ASD form in 2% Tween 80 (v/v) in 0.5% (w/v) methyl cellulose in water formulation by LC-MS/MS analysis; type: ADME, organism-based; settings: in vivo
[26] = Oral bioavailability in Wistar Hannover rat at 10 mg/kg by LC-MS/MS analysis; type: ADME, organism-based; settings: in vivo; method in brief: as §1
[27] = Oral bioavailability in Wistar Hannover rat at 10 mg/kg administered as ASD form in 2% Tween 80 (v/v) in 0.5% (w/v) methyl cellulose in water formulation by LC-MS/MS analysis; type: ADME, organism-based; settings: in vivo; method in brief: as §2
SARS-CoV-2 [28] = assay: Antiviral activity against SARS CoV-2 infected in African green monkey Vero E6 cells; type: functional, organism-based; settings: Severe acute respiratory syndrome coronavirus 2, Vero C1008
[29] = Cmax in Wistar Hannover rat at 10 mg/kg, po administered as crystalline form in 2% Tween 80 (v/v) in 0.5% (w/v) methyl cellulose in water formulation by LC-MS/MS analysis; type: ADME, organism-based; settings: in vivo; method in brief: as §1
[30] = Tmax in Wistar Hannover rat at 10 mg/kg, po administered as crystalline form in 2% Tween 80 (v/v) in 0.5% (w/v) methyl cellulose in water formulation by LC-MS/MS analysis; type: ADME, organism-based; settings: in vivo; method in brief: as §1
[31] = AUC (0 to 24 hrs) in Wistar Hannover rat at 10 mg/kg, po administered as crystalline form in 2% Tween 80 (v/v) in 0.5% (w/v) methyl cellulose in water formulation by LC-MS/MS analysis; type: ADME, organism-based; settings: in vivo; method in brief: as §1
[32] = Oral bioavailability in Wistar Hannover rat at 10 mg/kg administered as crystalline form in 2% Tween 80 (v/v) in 0.5% (w/v) methyl cellulose in water formulation by LC-MS/MS analysis; type: ADME, organism-based; settings: in vivo; method in brief: as §1

Structure (SMILES): CC(C)(C)[C@H](NC(=O)C(F)(F)F)C(=O)N1C[C@H]2[C@@H]([C@H]1C(=O)N[C@H](C#N)C[C@@H]1CCNC1=O)C2(C)C
- EC50 (SARS-CoV-2 [1]): 0.0814 µM
- permeability [2]: 1.03 10^-6 cm/s
- logD [3]: 1.9
- AUC(0-t) [4]: 18000 ng·h/mL
- AUC(0-t) [5]: 3190 ng·h/mL
- AUC(0-t) [6]: 68300 ng·h/mL
- AUC(0-t) [7]: 746000 ng·h/mL
- Cmax (in vivo [8]): 88300 ng/mL
- Tmax (in vivo [9]): 84 min
- Tmax (in vivo [10]): 90 min
- Tmax (in vivo [11]): 45 min
- Tmax (in vivo [12]): 60 min

Structure (SMILES): CNC(=O)N[C@H](C(=O)N1C[C@H]2[C@@H]([C@H]1C(=O)N[C@H](C#N)C[C@@H]1CCNC1=O)C2(C)C)C(C)(C)C
- permeability [2]: 0.62 10^-6 cm/s
- CLH(app) [13]: < 7.12 µL/min/mg
- logD [3]: 0.77

Structure (SMILES): COC(=O)N[C@H](C(=O)N1C[C@H]2[C@@H]([C@H]1C(=O)N[C@H](C#N)C[C@@H]1CCNC1=O)C2(C)C)C(C)(C)C
- permeability [2]: 0.61 10^-6 cm/s
- CLH(app) [13]: 8.1 µL/min/mg
- logD [3]: 1.2

Structure (SMILES): CC(C)(C)[C@H](NC(=O)C(F)(F)F)C(=O)N1C[C@H](C(F)(F)F)C[C@H]1C(=O)N[C@H](C#N)C[C@@H]1CCNC1=O
- Ki [14]: 0.00446 µM
- EC50 (SARS-CoV-2 [1]): 0.0655 µM
- permeability [2]: 0.71 10^-6 cm/s
- CLH(app) [13]: 13 µL/min/mg
- logD [3]: 1.4

Structure (SMILES): COC(=O)N[C@H](C(=O)N1C[C@H](C(F)(F)F)C[C@H]1C(=O)N[C@H](C#N)C[C@@H]1CCCNC1=O)C(C)C
- Ki [14]: 0.00113 µM
- EC50 (SARS-CoV-2 [1]): 0.0789 µM
- permeability [2]: 0.63 10^-6 cm/s
- CLH(app) [13]: < 7.12 µL/min/mg
- logD [3]: 0.7
- clearance [15]: 35.6 mL/min/kg
- Vd [16]: 0.55 L/kg
- half-life [17]: 114 min
- CL renal [18]: 7.6 mL/min/kg
- Cmax [19]: 310 ng/mL
- Cmax [20]: 177 ng/mL
- Tmax [21]: 22.8 min
- Tmax [22]: 22.8 min
- AUC(0-t) [23]: 467 ng·h/mL
- AUC(0-t) [24]: 359 ng·h/mL
- AUC(0-t) [25]: 380 ng·h/mL
- bioavailability [26]: 7.7%
- bioavailability [27]: 8.1%

Structure (SMILES): COC(=O)N[C@H](C(=O)N1C[C@H](OC(F)F)C[C@H]1C(=O)N[C@H](C#N)C[C@@H]1CCNC1=O)C(C)(C)C
- Ki [14]: 0.00388 µM
- EC50 (SARS-CoV-2 [1]): 0.45 µM
- permeability [2]: 0.76 10^-6 cm/s
- CLH(app) [13]: < 7.12 µL/min/mg
- logD [3]: 0.6

Structure (SMILES): COC(=O)N[C@H](C(=O)N1C[C@H](C(F)(F)F)C[C@H]1C(=O)N[C@H](C#N)C[C@@H]1CC(O)NC1=O)C(C)(C)C (stereo not given in full)
- Ki [14]: 0.013 µM
- EC50 (SARS-CoV-2 [28]): 1.65 µM

Structure (SMILES): COC(=O)N[C@H](C(=O)N1C[C@H](OC(F)(F)F)C[C@H]1C(=O)N[C@H](C#N)C[C@@H]1CCNC1=O)C(C)(C)C
- Ki [14]: 0.00063 µM
- EC50 (SARS-CoV-2 [1]): 0.141 µM
- permeability [2]: 2.05 10^-6 cm/s
- CLH(app) [13]: < 7.12 µL/min/mg
- logD [3]: 1
- clearance [15]: 25.4 mL/min/kg
- Vd [16]: 0.87 L/kg
- half-life [17]: 360 min
- CL renal [18]: 8.1 mL/min/kg
- Cmax [19]: 358 ng/mL
- Tmax [21]: 15 min
- AUC(0-t) [23]: 650 ng·h/mL
- AUC(0-t) [24]: 559 ng·h/mL
- bioavailability [26]: 8.6%

Structure (SMILES): COC(=O)N[C@H](C(=O)N1C[C@H](C(F)(F)F)C[C@H]1C(=O)N[C@H](C#N)C[C@@H]1CCCNC1=O)C(C)(C)C
- Ki [14]: 0.00017 µM
- EC50 (SARS-CoV-2 [1]): 0.0462 µM
- permeability [2]: 0.4 10^-6 cm/s
- CLH(app) [13]: 9.5 µL/min/mg
- logD [3]: 1.2

Structure (SMILES): CC(C)(C)[C@H](NC(=O)C(F)(F)F)C(=O)N1C[C@H](OC(F)(F)F)C[C@H]1C(=O)N[C@H](C#N)C[C@@H]1CCNC1=O
- Ki [14]: 0.00071 µM
- EC50 (SARS-CoV-2 [1]): 0.0809 µM
- permeability [2]: 1.12 10^-6 cm/s
- CLH(app) [13]: < 9.42 µL/min/mg
- logD [3]: 1.7

Structure (SMILES): COC(=O)N[C@H](C(=O)N1C[C@H](C(F)(F)F)C[C@H]1C(=O)N[C@H](C#N)C[C@@H]1CCNC1=O)C(C)C
- Ki [14]: 0.0133 µM
- EC50 (SARS-CoV-2 [1]): 0.488 µM
- permeability [2]: 0.5 10^-6 cm/s
- CLH(app) [13]: < 7.12 µL/min/mg
- logD [3]: 0.9

Structure (SMILES): CC(C)(C)[C@H](NC(=O)C(F)(F)F)C(=O)N1C[C@H](OC(F)F)C[C@H]1C(=O)N[C@H](C#N)C[C@@H]1CCNC1=O
- Ki [14]: 0.00283 µM
- EC50 (SARS-CoV-2 [1]): 0.193 µM
- permeability [2]: 1.25 10^-6 cm/s
- CLH(app) [13]: < 7.12 µL/min/mg
- logD [3]: 1.2
- clearance [15]: 33.1 mL/min/kg
- Vd [16]: 1.05 L/kg
- half-life [17]: 306 min
- CL renal [18]: 4.5 mL/min/kg
- Cmax [29]: 272 ng/mL
- Cmax [20]: 92.8 ng/mL
- Tmax [30]: 30 min
- Tmax [22]: 45 min
- AUC(0-t) [23]: 502 ng·h/mL
- AUC(0-t) [31]: 599 ng·h/mL
- AUC(0-t) [25]: 212 ng·h/mL
- bioavailability [32]: 11.9%
- bioavailability [27]: 4.2%
